An excerpt weighted towards active compounds, which were near 3.5% of everything screened.
MrgX1 antagonist: blocks BAM8-22 activation of human MrgX1 receptor. Q96LB2. MRGX1-HEK293 calcium flux, Fluo-4, BAM8-22 antagonism; hits give low values. B-score at 10 µM. 1.3% of 310,000 active. AID 588676;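 active = calcium-response B-score plate-corrected more than 3 library SD below zero, starting fluorescence within 5 deviations, no agonist response on first addition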;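 also: peak minus trough fluorescence over baseline after final BAM8-22 challenge near maximal dose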
Target sequence (Q96LB2 whole entry, looked up): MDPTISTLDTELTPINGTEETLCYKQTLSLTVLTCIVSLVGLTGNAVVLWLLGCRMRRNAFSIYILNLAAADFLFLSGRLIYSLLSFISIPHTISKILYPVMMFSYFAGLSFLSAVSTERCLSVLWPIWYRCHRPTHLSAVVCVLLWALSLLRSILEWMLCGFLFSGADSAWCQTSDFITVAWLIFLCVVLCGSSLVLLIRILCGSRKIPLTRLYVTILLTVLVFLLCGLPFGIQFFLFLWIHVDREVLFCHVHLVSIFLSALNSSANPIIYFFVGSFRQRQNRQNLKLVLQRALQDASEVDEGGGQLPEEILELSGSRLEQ
RGS4 pot: potentiators or activators of RGS4. HEK293 M3R/inducible RGS4, carbachol calcium flux Fluo4; hits give low values. B-score at 10 µM. 0.92% of 310,000 active;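 active = B-score of the integrated calcium signal more than 4 SD below the library mean, with starting fluorescence not abnormally high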;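 also: negative B-score means reduced calcium response which marks RGS4 activation or potentiation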
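Also added: carbachol at ECmax as muscarinic agonist stimulus; Assay system: HEK293 cells with stable M3R and inducible RGS4; Timing: overnight RGS4 induction, 30 min dye load 37 °C, 20 min compound RT; Measured by: Fluo4-AM (2 µM) calcium-flux fluorescence, kinetic read.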
RGS4 block: human RGS4 inhibition. B-score at 10 µM. HEK293 M3R/RGS4 inducible, Fluo-4 calcium flux; hits give high values; triggered by carbachol at its EC20. 0.45% of 310,000 active;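 active = B-score, a plate-corrected calcium signal, over three deviations above library mean, with baseline fluorescence within five deviations of library mean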;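 also: RGS4 expression induced by doxycycline in cells with stable M3 receptor; B-score is computed from the integrated fluorescence ratio over baseline after carbachol; higher B-score means a larger calcium signal and so more RGS4 inhibition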
Target sequence (P49798 whole entry, looked up): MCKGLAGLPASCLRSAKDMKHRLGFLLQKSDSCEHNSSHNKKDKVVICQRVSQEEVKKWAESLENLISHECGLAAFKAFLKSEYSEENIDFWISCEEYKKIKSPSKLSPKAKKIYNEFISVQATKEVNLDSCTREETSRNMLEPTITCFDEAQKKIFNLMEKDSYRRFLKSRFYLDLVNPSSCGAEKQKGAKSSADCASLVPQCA
MrgX1 allo act: allosterically activates human MrgX1 receptor signaling | MrgX1-HEK293, Fluo-4 calcium flux, FDSS; hits give high values | Q96LB2 | 0.63% of 310,000 active | B-score at 10 µM | AID 588675;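 active = plate-corrected calcium response at least 3 library SD above typical, normal starting fluorescence, not activating the receptor alone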;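 also: compound read alongside a low EC10 to EC30 dose of BAM8-22 agonist; peak minus trough fluorescence over baseline measured at the second addition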
MrgX1 agonist: activates human MrgX1 receptor signaling | MrgX1-HEK293 cells, Fluo-4 calcium fluorescence, agonist mode; hits give high values | 0.44% of 310,000 active | Q96LB2 | B-score at 10 µM;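 active = calcium response B-score plate-corrected fluorescence ratio at least 3 library SD, with starting fluorescence B-score inside 5 SD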
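Material: HEK293 cells stably expressing human MrgX1 receptor | Quantity: 15,000 cells per well | Times: Cells plated overnight, dye loaded 0.5 h 37 °C, 0.5 h room temperature | Measured by: Kinetic Fluo-4 NW fluorescence of intracellular calcium | Control set: Positive and negative controls per plate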
MrgX1 ant reconf: reconfirmed antagonist of human MrgX1 receptor signaling. shares compounds with MrgX1 antagonist. MrgX1-HEK293, BAM8-22 calcium flux, Fluo-4; hits give low values. remaining BAM8-22 calcium response % of control (hits give low values), % at 10 µM. 19% of 2,300 active. AID 602420;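 active = remaining agonist calcium response no higher than 100% minus 3 SD of agonist-only control wells, with starting fluorescence near control levels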;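 also: agonist BAM8-22 given at a near maximal EC90 to ECmax level; peak minus minimum fluorescence divided by baseline after agonist addition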
HEK293 Ca flux: counter-screen for MrgX1 antagonists: effect in parental HEK293 cells. shares compounds with MrgX1 antagonist. Fluo-4 calcium fluorescence, FDSS. fluorescence ratio F(max-min)/F0 at 10 µM. 2% of 4,000 active;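 active = duplicate-averaged calcium fluorescence ratio at least three times the standard deviation of buffer wells, a nonspecific response in parental cells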
HEK293 Ca counter: counter-screen for MrgX1 allosteric activators: effect in parental HEK293 cells; shares compounds with MrgX1 antagonist; parental HEK293 calcium flux, Fluo-4 fluorescence ratio; hits give high values; fluorescence ratio F(max-min)/F0 at 10 µM; 0.4% of 4,000 active; AID 624114;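 active = calcium fluorescence ratio, averaged over duplicates, at least 3 SD of the buffer-well ratio, meaning a nonspecific response in receptor-free cells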;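 also: untransfected parental HEK293 lacking MrgX1 used as counterscreen for MrgX1 allosteric activators; fluorescence change taken during the second addition on a kinetic imager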
HEK293 Ca cntr2: activity in parental HEK293 cells lacking MrgX1 receptor; shares compounds with MrgX1 antagonist; Fluo-4 calcium fluorescence (FDSS); hits give high values; fluorescence ratio F(max-min)/F0 at 10 µM; 8.7% of 4,000 active; AID 624115;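 active = calcium fluorescence ratio at least three times the spread of buffer wells, meaning a non-specific response in parental cells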
* hit, by the source's call.

For C/C(=N\NC(=O)c1cccc(S(=O)(=O)Nc2ccccc2Cl)c1)c1ccco1 the results were MrgX1 antagonist inactive, RGS4 pot inactive, RGS4 block inactive, MrgX1 allo act inactive and MrgX1 agonist inactive.
S=C(Nc1ccccc1)Nc1cccc(Br)c1 was read as MrgX1 antagonist -5.4*, RGS4 pot inactive, RGS4 block inactive, MrgX1 allo act inactive, MrgX1 agonist inactive, MrgX1 ant reconf 63%*, HEK293 Ca flux inactive, HEK293 Ca counter inactive and HEK293 Ca cntr2 inactive.
Screening COc1ccc(C2SCC(=O)N2CC23CC4CC(CC(C4)C2)C3)cc1 (stereo not drawn) returned MrgX1 antagonist -5.2*, RGS4 pot inactive, RGS4 block inactive, MrgX1 allo act inactive, MrgX1 agonist inactive, MrgX1 ant reconf inactive, HEK293 Ca flux inactive, HEK293 Ca counter inactive and HEK293 Ca cntr2 inactive.
Screening Cc1cc(C)n(-c2ccc(C(=O)Oc3ccc4c(c3)OCO4)cc2)n1 returned MrgX1 antagonist -6.7*, RGS4 pot inactive, RGS4 block inactive, MrgX1 allo act inactive, MrgX1 agonist inactive, MrgX1 ant reconf inactive, HEK293 Ca flux inactive, HEK293 Ca counter inactive and HEK293 Ca cntr2 inactive.
COc1ccc(C(=O)NC2CCSc3ccccc32)cc1F (stereo not drawn) was read as MrgX1 antagonist inactive, RGS4 pot inactive, RGS4 block inactive, MrgX1 allo act inactive and MrgX1 agonist inactive.
CCOc1cc(C(=S)N2CCOCC2)cc(Br)c1OS(=O)(=O)c1ccccc1 was read as MrgX1 antagonist inactive, RGS4 pot inactive, RGS4 block inactive, MrgX1 allo act inactive and MrgX1 agonist inactive.
CC(=O)N1CCN(c2ccc(NC(=O)c3ccc([N+](=O)[O-])cc3Cl)cc2)CC1 was read as MrgX1 antagonist inactive, RGS4 pot inactive, RGS4 block inactive, MrgX1 allo act inactive and MrgX1 agonist inactive.
For CCOc1ccccc1C(=O)N[C@H](C(=O)Nc1cc(S(=O)(=O)N(C)C)ccc1OC)C(C)C the results were MrgX1 antagonist inactive, RGS4 pot inactive, RGS4 block inactive, MrgX1 allo act inactive and MrgX1 agonist inactive.
For CCOC(=O)c1ccccc1NC(=O)COC(=O)C(CCSC)NC(=O)COc1ccccc1 (stereo not drawn) the results were MrgX1 antagonist inactive, RGS4 pot inactive, RGS4 block inactive, MrgX1 allo act inactive and MrgX1 agonist inactive.
Screening CCOC(=O)CC1C(=O)NCCN1S(=O)(=O)c1ccc(Cl)cc1Cl (stereo not drawn) returned MrgX1 antagonist -6.9*, RGS4 pot inactive, RGS4 block inactive, MrgX1 allo act inactive, MrgX1 agonist inactive, MrgX1 ant reconf inactive, HEK293 Ca flux inactive, HEK293 Ca counter inactive and HEK293 Ca cntr2 inactive.
N#Cc1cc2c(=O)n3ccccc3nc2n(Cc2ccco2)c1=NC(=O)c1ccco1 was read as MrgX1 antagonist -4.8*, RGS4 pot inactive, RGS4 block inactive, MrgX1 allo act inactive, MrgX1 agonist inactive, MrgX1 ant reconf 83%*, HEK293 Ca flux inactive, HEK293 Ca counter inactive and HEK293 Ca cntr2 inactive.
Screening O=C(Nc1ccc2c(c1)C(=O)NC2=O)c1ccc(S(=O)(=O)N2CCCC2)cc1 returned MrgX1 antagonist inactive, RGS4 pot inactive, RGS4 block inactive, MrgX1 allo act inactive and MrgX1 agonist inactive.

Screening results as filed in PubChem BioAssay.
